# Activity calls are given as the source filed them. No cut-off for these calls is given here.
# Legend:
# RAW264.7 [1] = assay: Inhibition of RANKL-induced osteoclastogenesis in mouse RAW264.7 cells assessed as TRAP+ multinucleated cells level incubated for 4 days by TRAP staining assay; format: functional, cell-based; details: RAW264.7, 96 h
# How it was run: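 RAW264.7 cells in α-MEM with 10% FBS, 2 mM […], 100 ng/mL recombinant soluble murine RANKL and a range of compound concentrations for 4 days, with medium changed on day 2. Cells fixed in acetone/citrate/formaldehyde for 5 min and TRAP-stained. Cells with >5 nuclei counted by light microscopy and expressed as % of RANKL-only; IC50 is 50% inhibition.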
# RAW264.7 [2] = assay: Inhibition of RANKL-induced osteoclastogenesis in mouse RAW264.7 cells assessed as TRAP+ multinucleated cells level at […] incubated for 4 days by TRAP staining assay; format: functional; parameters: scale not given: the % may be the effect or the level left
# RAW264.7 [3] = assay: Inhibition of RANKL-induced cathepsin K mRNA expression in mouse RAW264.7 cells at 5 to […] pre-treated for 1 hr before RANKL stimulation measured after 24 to 48 hrs by RT-PCR method; format: functional, cell-based
# RAW264.7 [4] = assay: Inhibition of RANKL-induced TRAP mRNA expression in mouse RAW264.7 cells at 5 to […] pre-treated for 1 hr before RANKL stimulation measured after 24 to 48 hrs by RT-PCR method; format: functional, cell-based
# RAW264.7 [5] = assay: Inhibition of RANKL-induced NFATc1 protein expression in mouse RAW264.7 cells nuclear extracts assessed as NFATc1 level at 5 uM pre-treated for 1 hr before RANKL stimulation measured after 24 hrs by Western blotting method relative to TBP protein; format: functional
# How it was run: (§1)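 Cells (1 × 10⁶ per 6 cm plate) attached 24 h in DMEM/10% FBS. Pretreated with compound in α-MEM/10% FBS for 1 h, then RANKL 100 ng/mL for 24 h. Nuclear extracts (18 μg) run on 12% SDS-PAGE and blotted with monoclonal anti-NFATc1 or anti-NF-κB (1:1000, 12 h, 4 °C) plus HRP secondary, ECL detection. Band signal normalized to TATA-box binding protein.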
# RAW264.7 [6] = assay: Inhibition of RANKL-induced NFATc1 protein expression in mouse RAW264.7 cells nuclear extracts at 5 to […] pre-treated for 1 hr before RANKL stimulation measured after 24 hrs by Western blotting method; format: functional, cell-based
# RAW264.7 [7] = assay: Inhibition of RANKL-induced bone resorption in mouse RAW264.7 cells incubated for 4 days by toluidine blue staining based pit formation assay; format: functional, cell-based
# How it was run: (§2)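 Seeded at 1 × 10⁴/well onto dentine slices in α-MEM/10% FBS with 100 ng/mL RANKL plus compound. Medium with compound renewed every 2 days. On day 4, cells removed with 1 M ammonium hydroxide, slices stained with 0.1% toluidine blue, pits imaged by light microscopy. Resorbed area expressed as fraction of total area; significance versus the RANKL-only group.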
# RAW264.7 [8] = assay: Cytotoxicity against mouse RAW264.7 cells assessed as survival rate at 5 and 10 uM after 24 hrs by MTT assay; format: cell-based; details: raw264.7, 24 h
# How it was run: (§3)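 Cells at 1 × 10⁴/well in DMEM + 10% FBS, exposed to compounds for 24 h at 37 °C, 5% CO₂. After PBS washes, MTT (0.5 mg/mL in medium) added for 1 h at 37 °C; formazan dissolved in DMSO, absorbance read at 540 nm. Viability expressed as % of DMSO control; CC₅₀ is the concentration giving 50% loss of mean viability (N = 3).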
# [9] = Cytotoxicity against mouse RAW264.7 cells assessed as reduction in survival rate after 24 hrs by MTT assay; format: cell-based; how it was run: as §3
# RAW264.7 [10] = assay: Inhibition of RANKL-induced NFkappaB protein expression in mouse RAW264.7 cells nuclear extracts assessed as NFkappaB level at […] pre-treated for 1 hr before RANKL stimulation measured after 24 hrs by Western blotting method relative to TBP protein; format: functional
# RAW264.7 [11] = assay: Inhibition of RANKL-induced DC-STAMP mRNA expression in mouse RAW264.7 cells at 5 to […] pre-treated for 1 hr before RANKL stimulation measured after 24 to 48 hrs by RT-PCR method; format: functional, cell-based
# RAW264.7 [12] = assay: Inhibition of RANKL-induced MMP9 mRNA expression in mouse RAW264.7 cells at 5 to […] pre-treated for 1 hr before RANKL stimulation measured after 24 to 48 hrs by RT-PCR method; format: functional, cell-based
# [13] = Toxicity in mouse MC3T3-E1 cells assessed as effect on osteoblast differentiation by measuring ALP activity at […] incubated for 14 days in presence of beta-glycerol phosphate and ascorbic acid; format: cell-based; details: mc3t3-e1, 336 h
# RAW264.7 [14] = assay: Inhibition of RANKL-induced osteoclastogenesis in mouse RAW264.7 cells assessed as TRAP+ multinucleated cells level at 10 uM incubated for 4 days by TRAP staining assay; format: functional; parameters: scale not given: the % may be the effect or the level left
# How it was run: (§4)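 Cells plated at 1 × 10³ (96-well) or 5 × 10⁴ (48-well) in α-MEM with 10% FBS, 2 mM […], 100 ng/mL recombinant murine RANKL and compound for 4 days; medium changed on day 2. Fixed in acetone/citrate/formaldehyde for 5 min and TRAP-stained. TRAP⁺ cells with >5 nuclei counted by light microscopy, expressed as % of the RANKL-only group.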
# [15] = Toxicity in mouse MC3T3-E1 cells assessed as effect on osteoblast differentiation by measuring ECM calcification activity at […] incubated for 14 days in presence of beta-glycerol phosphate and ascorbic acid by Alizarin red S staining method; format: cell-based; details: mc3t3-e1, 336 h
# RAW264.7 [16] = assay: Inhibition of RANKL-induced NFkappaB protein expression in mouse RAW264.7 cells nuclear extracts at 5 to […] pre-treated for 1 hr before RANKL stimulation measured after 24 hrs by Western blotting method; format: functional, cell-based
# RAW264.7 [17] = assay: Inhibition of RANKL-induced osteoclastogenesis in mouse RAW264.7 cells assessed as reduction in TRAP activity incubated for 4 days by TRAP staining assay; format: functional, cell-based; details: for IC50: RAW264.7, 96 h
# How it was run: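 RAW264.7 cells were RANKL-differentiated (100 ng/mL recombinant soluble murine RANKL in α-MEM/10% FBS, compounds at various concentrations, 4 days, medium changed day 2). TRAP activity was read with 2 mg/mL 4-nitrophenyl phosphate in 0.09 M citrate buffer for 15 min at 37 °C, stopped with 0.1 N NaOH. Expressed as % of RANKL-only; IC50 is 50% inhibition.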
# RAW264.7 [18] = assay: Inhibition of RANKL-induced NFkappaB protein expression in mouse RAW264.7 cells nuclear extracts assessed as NFkappaB level at 5 uM pre-treated for 1 hr before RANKL stimulation measured after 24 hrs by Western blotting method relative to TBP protein; format: functional; how it was run: as §1
# RAW264.7 [19] = assay: Inhibition of RANKL-induced osteoclastogenesis in mouse RAW264.7 cells assessed as TRAP+ multinucleated cells level at 5 uM incubated for 4 days by TRAP staining assay; format: functional; parameters: scale not given: the % may be the effect or the level left; how it was run: as §4
# RAW264.7 [20] = assay: Inhibition of RANKL-induced bone resorption in mouse RAW264.7 cells assessed as reduction in resorbed area at 2.5 to 10 uM incubated for 4 days by toluidine blue staining based pit formation assay; format: functional, cell-based; how it was run: as §2
# [21] = Cytotoxicity against mouse RAW264.7 cells assessed as survival rate at 10 uM after 24 hrs by MTT assay; format: cell-based; details: read-out: Activity; how it was run: as §3
# RAW264.7 [22] = assay: Inhibition of RANKL-induced NFATc1 protein expression in mouse RAW264.7 cells nuclear extracts assessed as NFATc1 level at […] pre-treated for 1 hr before RANKL stimulation measured after 24 hrs by Western blotting method relative to TBP protein; format: functional
# RAW264.7 [23] = assay: Inhibition of RANKL-induced NFATc1 mRNA expression in mouse RAW264.7 cells at 5 to […] pre-treated for 1 hr before RANKL stimulation measured after 24 to 48 hrs by RT-PCR method; format: functional, cell-based
# RAW264.7 [24] = assay: Inhibition of RANKL-induced c-fos mRNA expression in mouse RAW264.7 cells at 5 to […] pre-treated for 1 hr before RANKL stimulation measured after 24 to 48 hrs by RT-PCR method; format: functional, cell-based
# RAW264.7 [25] = assay: Inhibition of RANKL-induced osteoclastogenesis in mouse RAW264.7 cells assessed as TRAP+ multinucleated cells level at 2.5 uM incubated for 4 days by TRAP staining assay; format: functional; parameters: scale not given: the % may be the effect or the level left; how it was run: as §4
Compound,IC50 (RAW264.7 [1]),Activity (RAW264.7 [2]),inhibition (RAW264.7 [3]),inhibition (RAW264.7 [4]),fold change (FC) (RAW264.7 [5]),inhibition (RAW264.7 [6]),inhibition (RAW264.7 [7]),Activity (RAW264.7 [8]),CC50 at 24 h [9],fold change (FC) (RAW264.7 [10]),inhibition (RAW264.7 [11]),inhibition (RAW264.7 [12]),Activity [13],Activity (RAW264.7 [14]),Activity [15],inhibition (RAW264.7 [16]),inhibition (RAW264.7 [17]),IC50 (RAW264.7 [17]),fold change (FC) (RAW264.7 [18]),Activity (RAW264.7 [19]),further results
O=c1oc2ccccc2c(=O)n1-c1ccc(Cl)cc1F,7.1 µM,45.9%,Dose-dependent effect,Dose-dependent effect,0.99,Dose-dependent effect,Dose-dependent effect,Non-toxic,26.5 µM,0.73,Active,Dose-dependent effect,Non-toxic,19.7%,Non-toxic,Dose-dependent effect,Dose-dependent effect,10.6 µM,0.77,74.6%,"inhibition (RAW264.7 [20]): Active; viability at 24 h, 10 µM [21]: 97.9%; fold change (FC) (RAW264.7 [22]): 0.76; inhibition (RAW264.7 [23]): Active; inhibition (RAW264.7 [24]): Active"
O=c1oc2ccccc2c(=O)n1-c1ccc(I)cc1F,4.9 µM,29.1%,Dose-dependent effect,Dose-dependent effect,0.76,Dose-dependent effect,Dose-dependent effect,Non-toxic,23.6 µM,0.58,Active,Dose-dependent effect,Non-toxic,1.8%,Non-toxic,Dose-dependent effect,Dose-dependent effect,7.3 µM,0.75,49.1%,"Activity (RAW264.7 [25]): 74.1%; inhibition (RAW264.7 [20]): Active; viability at 24 h, 10 µM [21]: 91.4%; fold change (FC) (RAW264.7 [22]): 0.72; inhibition (RAW264.7 [23]): Active; inhibition (RAW264.7 [24]): Active"

# — ChEMBL document CHEMBL3351250, “Modified salicylanilide and 3-phenyl-2H-benzo[e][1,3]oxazine-2,4(3H)-dione derivatives as novel inhibitors of osteoclast differentiation and bone resorption” (J Med Chem, 2014)
